Key:
[1] = test system: PC-3 tumor-bearing nude mice; assay: Small animal microPET imaging, ROI-derived radioactivity accumulation; type: in vivo; details: 3.7 MBq i.v.; PC-3 tumor-bearing mice; n = 3/group
Method in brief: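 Male athymic nude mice carried PC-3 xenografts (5 × 10^6 cells s.c., front flank; 100–300 mm3 after 3–4 weeks). Under isoflurane, ~3.7 MBq (100 μCi) radiotracer was given via tail vein. Five-minute static scans were taken at 30 min, 1 h and 2 h (2D OSEM, no attenuation or scatter correction). ROIs on decay-corrected coronal images gave %ID/g, assuming 1 g/mL; n = 3/group.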

PC-3 cells [2] = assay: Cell uptake of 18F-labeled BBN peptides; type: cell-based, human; details: for PC-3 cell uptake peak value (percent added radioactivity): 37 °C, 15 min, n = 3, mean ± SD; for Cell uptake at 37 °C versus 4 °C: PC-3 cells
Method in brief: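 PC-3 cells (F-12K, 10% FBS, 37 °C, 5% CO2) were seeded at 1 × 10^5 per well overnight, washed three times with PBS, and given ~0.5 μCi/well radiotracer in triplicate at 37 °C. At 15, 30, 60 and 120 min, cells were rinsed with PBS and lysed with 0.1 M NaOH. Lysate activity was gamma-counted and expressed as percent added radioactivity.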

PC-3 cells [3] = assay: Cell washout; type: cell-based, human; details: 37 °C, serum-free medium devoid of radioactivity
Method in brief: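 PC-3 cells were seeded at 1 × 10^5 per well overnight, PBS-rinsed, then loaded with ~0.5 μCi/well radiotracer in triplicate for 2 h at 37 °C. After a PBS wash they were re-incubated in serum-free medium. At 0, 15, 30, 60 and 120 min, cells were PBS-washed and lysed in 0.1 M NaOH. Retained activity was gamma-counted as percent added radioactivity.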

| Substance | Activity accumulation in non-target organs on PET images (in words) [1] | Tumor uptake on PET images (in words) [1] | PC-3 cell uptake peak value (percent added radioactivity) (PC-3 cells [2]) | Cell uptake at 37 °C versus 4 °C (PC-3 cells [2]) | Washout rate from PC-3 cells (PC-3 cells [3]) |
| --- | --- | --- | --- | --- | --- |
| 18F-FP-FQWAVGHL-NHEt [^18F-FP-ATBBN] | rapid and prominent activity accumulation in the liver and intestines | almost no tumor uptake | – | – | – |
| 18F-FP-Aca-QWAVGHLM-NH2 [^18F-FP-AGBBN] | very high liver, bile and intestinal uptake | some tumor accumulation | – | – | – |
| 18F-FP- GGGRDN-FQWAVGHLM-NHEt [^18F-FP-MATBBN] | – | – | 0.3 ± 0.07% | no significant difference | Much faster washout rate |
| 18F-FP- GGGRDN-QWAVGHLM-NH2 [^18F-FP-MAGBBN] | – | – | 1.2 ± 0.07% | 2 fold | slower washout |

Source: article PMC3086613 (Theranostics, 2011)
